# Shn3 inh set2 = Schnurri-3 reporter inhibition in Clone20 osteoblasts. Clone20 osteoblast Shn3 3'UTR firefly luciferase, 24 h. hit rate 0.52% among 360,000. inhibition, % at 12.5 µM;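 active means mean inhibition of at least 75% with every replicate also reaching 75%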;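 further: 0% = median of neutral control wells and 100% = pilot-screen positive control compound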
# aSyn 5UTR inh = MLPCN primary screen, SNCA 5' untranslated region. alpha-synuclein 5'UTR reporter, inhibitor activity. inhibition, % (tested at 7.5 µM). hit rate 0.82% among 300,000; in the data active means inhibition above about 60%;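 further: H4 neuroglioblastoma cells stably carrying SNCA 5'UTR luciferase fusion; 0% = DMSO wells and 100% = positive control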
# EWS-Fli inh = inhibitors of EWS/Fli oncoprotein transcriptional activity | AID 651661 | hit rate 0.67% among 350,000 | inhibition, % at 12.6 µM | A673 NR0B1-luciferase reporter, viability-normalised;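 active means mean inhibition of at least 50% after viability correction, with every replicate also passing that limit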;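 further: firefly luciferase signal divided by Alamar Blue viability fluorescence both relative to DMSO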
# FN deposit inh = fibronectin deposition inhibition; inhibition, % at 12.6 µM; hit rate 0.086% among 350,000; AH1F fibroblasts, Alexa488-fibronectin deposition fluorescence, overnight; AID 743247;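 active means mean inhibition across replicates of 30% or more, regardless of how many single replicates reach that level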;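 further: positive control wells lacked labelled fibronectin entirely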
#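 Schedule: 1 h cell adhesion before compound, then overnight fibronectin incubation; test system: AH1F fibroblast monolayer depositing Alexa488-labelled fibronectin into matrix; quantity: 10000 AH1F cells per well; probe or stimulus: fluorescent fibronectin at 24 nM final; signal: fluorescence, ex 485 nm, em 525 nm; evaluation: percent inhibition as loss of matrix-bound fibronectin fluorescence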
# PAX8 reporter = lowers PAX8-driven luciferase in RMG-I cells; hit rate 1.2% among 360,000; inhibition, % at 12.6 µM; AID 652154; RMG-I TPO-luciferase reporter, SteadyGlo, 24 h;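 active means mean replicate inhibition at least 60% with every replicate also reaching 60%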;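 further: luciferase light reporting Pax8 driven TPO promoter activity; plate controls were median of neutral control wells for no effect and mitoxantrone controls for full effect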
# LMP1 NFkB inh = Epstein-Barr LMP1 NF-kappaB reporter inhibition; LMP1-induced NF-kappaB luciferase reporter cells, luminescence; inhibition, % at 12.5 µM; hit rate 0.69% among 350,000; AID 504558; in the data active means inhibition above about 41%;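 further: 0% = neutral control wells and 100% = reference inhibitor control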
# Numbers without * were called inactive; x = no result shown. A selection: hits, their analogues and other compounds. The true share with any hit is near 2.1%.
SMILES,Shn3 inh set2,aSyn 5UTR inh,EWS-Fli inh,FN deposit inh,PAX8 reporter,LMP1 NFkB inh
C[C@H]1CN([C@@H](C)CO)C(=O)Cc2cc(NC(=O)C3CC3)ccc2O[C@@H]1CN(C)S(=O)(=O)c1ccccc1,x,x,-1,x,6,x
CC(=O)O[C@@H]1[C@@H](O)[C@@H](O)[C@H](Oc2c(-c3ccc(O)cc3)oc3c(CC=C(C)C)c(O)cc(O)c3c2=O)O[C@H]1C,x,26,x,x,x,x
C[C@@H]1CN([C@H](C)CO)C(=O)Cc2cc(NC(=O)CCN3CCOCC3)ccc2O[C@@H]1CN(C)C(=O)Nc1ccccc1,x,x,-7,x,1,x
COc1ccc(S(=O)(=O)Nc2ccc3c(c2)C(=O)N([C@H](C)CO)C[C@H](C)[C@@H](CN(C)Cc2ccc(C(F)(F)F)cc2)OCCCC[C@H](C)O3)cc1,x,x,6,-10,104*,x
C=CCSc1nccc(-c2cc(Cl)sc2Cl)n1,6,-27,x,x,x,84*
O=C(NCc1ccco1)C1CC(c2cc(C(F)(F)F)cc(C(F)(F)F)c2)=NO1 (stereo unspecified),8,6,75*,3,5,6
CCC(=O)N(C)C[C@@H]1[C@@H](c2ccc(-c3ccccc3F)cc2)[C@H](CO)N1C(C)=O,x,x,10,5,-21,x
Cc1ccc(S(=O)(=O)Nc2ccc3c(c2)C(=O)N([C@@H](C)CO)C[C@H](C)[C@H](CN(C)S(=O)(=O)c2c(C)noc2C)OCCCC[C@@H](C)O3)cc1,x,x,6,-13,-11,x
CC(C)CC#Cc1ccc2c(c1)O[C@@H](CN(C)Cc1ccccn1)[C@H](C)CN([C@H](C)CO)S2(=O)=O,x,x,32,2,72*,x
C=CC[C@@H](CC(=O)N[C@H](CO)Cc1ccccc1)C(=O)N[C@H](COC(=O)[C@@H](CC=C)Cc1ccc(F)cc1)Cc1c[nH]c2ccccc12,32,x,13,-10,88*,32
COc1cc2c(cc1NC(=O)c1cccc([N+](=O)[O-])c1)oc1ccccc12,28,81*,x,x,x,-29
CCCCn1c2ccccc2c2nnc(SCC(=O)NC3=NN=C(c4ccccc4)CS3)nc21,x,-13,18,-13,77*,x
C[C@H](CO)N1C[C@H](C)[C@H](CN(C)Cc2ccc(C(=O)O)cc2)OCCCC[C@H](C)Oc2ccc(NS(=O)(=O)c3ccc(Cl)cc3)cc2C1=O,x,x,-5,1,-36,x
O=C(Nc1ccc(S(=O)(=O)N2CCOCC2)cc1)c1cc(-c2cc(Cl)ccc2O)n[nH]1,40,34,59*,12,76*,-5
C[C@H](CO)N1C[C@H](C)[C@H](CN(C)Cc2ccc(Cl)c(Cl)c2)Oc2ccc(N(C)C)cc2CC1=O,x,x,6,-32,13,x
Cc1ccc2nc(NC(=O)CSCC(=O)OCC(=O)c3ccc(Br)cc3)sc2c1,65,83*,x,-6,24,29
CC(=O)Nc1nc2ccccc2n1Cc1ccccc1C,-19,67*,x,-1,3,-34
C[C@H]1CN([C@@H](C)CO)C(=O)c2cccc(NS(=O)(=O)c3cccs3)c2O[C@@H]1CN(C)Cc1ccc(C(=O)Nc2ccccc2N)cc1,x,x,7,x,1,x
COc1cc(OC)c2c(-c3cccc(-c4cccc(C)c4)c3)cc(=O)oc2c1,27,x,54*,x,27,3
CCC(=O)N1[C@H](CO)[C@@H]2c3ccccc3N(C(=O)c3cnccn3)C[C@@H]21,x,x,1,-1,-6,x
O=C(C[C@H]1C[C@H]2c3cc(NC(=O)Cc4ccncc4)ccc3O[C@H]2[C@H](CO)O1)NCc1cccnc1,x,x,-6,-3,-12,x
COc1ccc(/C=N/NC(=O)c2cccnc2)cc1O,-15,3,-11,-3,-12,2
O=C(N/N=C/c1c[nH]c2ccccc12)C1COc2ccccc2O1 (stereo unspecified),-2,76*,x,-1,24,-5
C[C@H](CO)N1C[C@H](C)[C@@H](CN(C)Cc2ccc(-c3ccccc3)cc2)Oc2ccc(NS(C)(=O)=O)cc2CC1=O,x,x,x,x,55,x
CCCc1sc(N/N=C/c2ccccn2)nc1-c1ccc(Br)cc1,84,82*,5,x,x,59*
COc1cccc(-c2ccc3c(c2)[C@H]2[C@H](CCN2C(=O)NC2CCCCC2)[C@@H](CO)N3C)c1,x,x,-12,1,96*,x
C[C@H](CO)N1C[C@H](C)[C@H](CN(C)Cc2ccc3c(c2)OCO3)Oc2cc(-c3cccc(C(=O)N(C)C)c3)ccc2S1(=O)=O,x,x,-7,x,11,x
C[C@H]1CN([C@@H](C)CO)S(=O)(=O)c2ccc(C#CCN(C)C)cc2O[C@@H]1CN(C)Cc1cccnc1,x,x,3,-13,x,x
